These results are taken from PMC9364358 (RSC Advances, 2022).

For one experiment, the system named is MOPC-315 cell line. Put plainly: Cytotoxicity. The experiment is classed as cell-based.
The next experiment concerns the target T1, HDAC6 (Homo sapiens, UniProt Q9UBN7).
T1 sequence (Q9UBN7 1-1215): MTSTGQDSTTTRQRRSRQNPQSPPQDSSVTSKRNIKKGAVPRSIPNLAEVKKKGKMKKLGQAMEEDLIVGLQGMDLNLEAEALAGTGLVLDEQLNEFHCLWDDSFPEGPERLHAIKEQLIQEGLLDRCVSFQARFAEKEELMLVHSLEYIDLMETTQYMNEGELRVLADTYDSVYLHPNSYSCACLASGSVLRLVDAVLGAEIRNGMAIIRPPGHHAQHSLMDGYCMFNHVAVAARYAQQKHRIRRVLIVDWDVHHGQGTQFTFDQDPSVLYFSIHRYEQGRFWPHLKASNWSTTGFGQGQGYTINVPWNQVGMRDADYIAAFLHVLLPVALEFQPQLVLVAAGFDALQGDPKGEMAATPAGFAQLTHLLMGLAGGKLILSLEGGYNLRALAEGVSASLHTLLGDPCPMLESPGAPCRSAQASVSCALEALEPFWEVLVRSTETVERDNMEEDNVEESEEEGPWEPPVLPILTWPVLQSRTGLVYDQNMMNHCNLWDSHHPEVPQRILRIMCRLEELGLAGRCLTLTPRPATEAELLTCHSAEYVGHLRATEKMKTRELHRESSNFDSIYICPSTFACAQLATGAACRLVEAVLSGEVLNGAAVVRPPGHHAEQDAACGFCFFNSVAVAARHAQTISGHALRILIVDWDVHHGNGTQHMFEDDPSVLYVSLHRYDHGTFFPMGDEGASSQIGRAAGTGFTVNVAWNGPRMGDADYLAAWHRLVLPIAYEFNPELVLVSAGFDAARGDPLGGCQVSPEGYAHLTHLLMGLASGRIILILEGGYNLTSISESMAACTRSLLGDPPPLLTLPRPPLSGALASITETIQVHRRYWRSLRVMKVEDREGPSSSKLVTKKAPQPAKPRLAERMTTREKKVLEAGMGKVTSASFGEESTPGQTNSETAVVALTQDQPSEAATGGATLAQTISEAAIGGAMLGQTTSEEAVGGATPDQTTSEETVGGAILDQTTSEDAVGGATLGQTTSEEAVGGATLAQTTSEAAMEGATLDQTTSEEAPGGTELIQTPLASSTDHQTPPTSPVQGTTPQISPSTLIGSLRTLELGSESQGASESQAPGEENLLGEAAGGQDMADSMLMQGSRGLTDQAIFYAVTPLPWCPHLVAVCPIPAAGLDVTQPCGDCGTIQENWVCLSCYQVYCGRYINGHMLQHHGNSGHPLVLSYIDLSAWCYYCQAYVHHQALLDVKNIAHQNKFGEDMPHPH
Type of experiment: biochemical. The method in brief:
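HDAC6 enzyme was incubated 30 min with test compound at graded concentrations (DMSO) and HDAC substrate 2 (200 μM stock) in HDAC assay buffer with BSA (1 mg mL−1 stock). The reaction was stopped with HDAC assay developer for 15 min at room temperature, and fluorescence was read at 485/528 nm. A reference HDAC inhibitor served as positive control.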

In a further experiment the test system is HDACs. Put plainly: Fluorometric HDAC activity assay. Type of experiment: cell-based. The settings on record: MCF-7 cells, 30 μM, 2 h. The method in brief: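 MCF-7 cells grown in RPMI-1640 with 10% FBS and 1% penicillin at 37 °C, 5% CO2, then seeded at 5 × 10^3 cells/well. After 24 h, medium was replaced, and HDAC substrate plus test compound (final 30 μM) or trichostatin A was added for 2 h. Developer mix was then added for 30 min at 37 °C, and fluorescence was read (ex 368 nm, em 442 nm).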

For `O=C(/C=C/c1cccc(S(=O)(=O)Nc2ccccc2)c1)NO` [Belinostat], in the experiment on MOPC-315 cell line (Mus musculus, MOPC 315, 24 h, MOPC-315 cell line, 24 h incubation), the IC50 was 318 ± 49 nM. Besides, in the experiment with MOPC-315 cell line (potency relative to belinostat (belinostat = 1.000), MOPC-315), the Fold change came out at 1.000. This molecule also showed an inhibition at 5 µM at HDAC6 of 64.5%. Besides, the “pan-HDAC inhibitory activity (HDAC activity, fluorescence signal)” value with HDACs is reported as “the activity was decreased”.

For orientation: IC50 means the concentration needed to halve the response being measured. Read a high IC50 as lower potency. What is called inhibition is the percentage by which the read-out fell short of the control.
